Values after ≈ are worked out from the molar mass of the structure shown. Active and inactive are the calls of the source. The calls are words filed in the database; no cut-off is given here.
Legend:
[1] = Permeability of the compound at 25 uM at pH 5 after 4 hrs by LC-MS based PAMPA; format: physicochemical; conditions: read-out: permeability
Summary of the method: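 PAMPA: 25 μM compound in aqueous buffer at pH 7.4 or 5.0 (pH adjusted with NaOH) in donor plate, triplicate; acceptor membrane coated with GIT-0 lipid, acceptor sink buffer; 4 h at 25 ± 2 °C; donor and acceptor solutions analysed by LC-MS (UPLC).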

[2] = tested on: Mycobacteroides abscessus; assay: Antibacterial activity against CF patient derived Mycobacterium abscessus subsp. abscessus isolate 2069 smooth variant after 3 to 5 days by two fold serial dilution method; format: functional
Summary of the method: (§1)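 Broth microdilution in cation-adjusted Mueller−Hinton broth per CLSI; inoculum 5 × 10^6 CFU/mL of exponential-phase bacteria; two-fold serial dilutions, solvent-only wells as control; 30 °C for 3−5 days; MIC read visually and confirmed by absorbance at 560 nm; triplicate on three independent occasions.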

[3] = tested on: Mycobacteroides abscessus; assay: Antibacterial activity against CF patient derived Mycobacterium abscessus subsp. massiliense isolate 111 smooth variant after 3 to 5 days by two fold serial dilution method; format: functional; summary of the method: as §1
[4] = tested on: Mycobacteroides abscessus; assay: Inhibition of MmpL3 in Mycobacterium abscessus CIP104536 smooth variant assessed as reduction in arabinogalactan mycolation preincubated for 1 hr followed by [14C]acetic acid addition measured after 2 hrs by TLC based autoradiography analysis
Summary of the method: (§2)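 Exponential cultures in 7H9 with OADC exposed to increasing drug concentrations for 1 h at 37 °C with agitation, then labelled with 1 μCi/mL [14C]acetate (56 mCi/mmol) for 2 h; apolar lipids (TMM, TDM) run on TLC in chloroform/methanol/water 40:8:1; MAME and arabinogalactan-bound mycolates in petroleum ether/acetone 95:5; autoradiography.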

[5] = tested on: Mycobacteroides abscessus; assay: Antibacterial activity against CF patient derived Mycobacterium abscessus subsp. massiliense isolate 107 smooth variant after 3 to 5 days by two fold serial dilution method; format: functional; summary of the method: as §1
[6] = biological target: Cytochrome P450 3A4 (Homo sapiens, UniProt P08684); assay: Inhibition of CYP3A4 in human liver microsomes preincubated for 5 mins followed by NADPH addition measured after 5 mins by LC-MS/MS analysis; format: ADME
Cytochrome P450 3A4, sequence (P08684 whole entry): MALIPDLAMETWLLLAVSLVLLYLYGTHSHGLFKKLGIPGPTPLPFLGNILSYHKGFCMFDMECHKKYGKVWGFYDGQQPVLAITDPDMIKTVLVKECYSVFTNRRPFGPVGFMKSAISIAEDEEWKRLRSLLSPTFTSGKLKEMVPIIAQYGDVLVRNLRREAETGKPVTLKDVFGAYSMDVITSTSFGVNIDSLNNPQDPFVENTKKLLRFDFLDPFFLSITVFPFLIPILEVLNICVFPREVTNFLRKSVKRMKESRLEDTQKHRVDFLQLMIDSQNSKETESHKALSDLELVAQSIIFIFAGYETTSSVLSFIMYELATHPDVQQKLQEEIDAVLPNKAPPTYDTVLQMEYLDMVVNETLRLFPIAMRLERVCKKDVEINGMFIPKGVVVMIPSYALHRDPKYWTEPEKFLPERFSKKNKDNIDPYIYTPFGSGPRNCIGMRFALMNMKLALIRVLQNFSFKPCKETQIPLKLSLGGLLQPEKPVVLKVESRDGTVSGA

[7] = tested on: Liver; assay: Intrinsic clearance in mouse liver microsomes at 0.5 uM in presence of NADPH by LC-MS/MS analysis; format: ADME, microsome
Summary of the method: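 Compound (0.5 μM) incubated with mouse or rat liver microsomes plus NADPH regenerating system; aliquots every 3 min over 30 min analysed for parent by LC-MS/MS; monoexponential decay rate normalized to microsomal protein, expressed as mL/min/g liver.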

[8] = tested on: Mycobacteroides abscessus; assay: (§3) Inhibition of MmpL3 in Mycobacterium abscessus CIP104536 smooth variant assessed as reduction in trehalose dimycolate synthesis up to 6.2 ug/ml preincubated for 1 hr followed by [14C]acetic acid addition measured after 2 hrs by TLC based autoradiography analysis; summary of the method: as §2
[9] = tested on: Salmonella typhimurium; assay: Mutagenicity in Salmonella typhimurium TA98 in presence of rat liver S9 fraction assessed as increase in revertant colonies at 0.24 to 500 ug/well after 72 hrs by Ames test relative to control; format: toxicity; conditions: salmonella enterica subsp. enterica serovar typhimurium, s9, 72 h
Summary of the method: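 Reverse mutation at histidine locus in S. typhimurium TA98 (frameshift) and TA100 (base-pair substitution), with and without S9; 0.24−500 μg/well; 37 ± 2 °C for 72 h, triplicates; DMSO vehicle; sodium azide, 2-nitrofluorene, 2-aminoanthracene positive controls; positive if revertants rise ≥2-fold over negative control dose-dependently.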

[10] = Antibacterial activity against non CF patient derived Mycobacterium abscessus subsp. bolletii isolate 19 rough variant after 3 to 5 days by two fold serial dilution method; format: functional; conditions: Mycobacteroides abscessus; summary of the method: as §1
[11] = tested on: Mycobacteroides abscessus; assay: Antibacterial activity against Mycobacterium abscessus CIP104536 smooth variant harboring pMV261 MAB_4508 wild type at 0.5 to 1 ug/ml after 3 days; format: functional
Summary of the method: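 M. abscessus overexpressing wild-type or A309P MAB_4508 from pMV261 plated on 7H10 agar with 10% OADC containing drug; plates incubated at 30 °C for 3 days before growth inspection.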

[12] = Antibacterial activity against CF patient derived Mycobacterium abscessus subsp. bolletii isolate 112 rough variant after 3 to 5 days by two fold serial dilution method; format: functional; conditions: Mycobacteroides abscessus; summary of the method: as §1
[13] = biological target: Cytochrome P450 2D6 (Homo sapiens, UniProt P10635); assay: Inhibition of CYP2D6 in human liver microsomes preincubated for 5 mins followed by NADPH addition measured after 10 mins by LC-MS/MS analysis; format: ADME
Cytochrome P450 2D6, sequence (P10635 whole entry): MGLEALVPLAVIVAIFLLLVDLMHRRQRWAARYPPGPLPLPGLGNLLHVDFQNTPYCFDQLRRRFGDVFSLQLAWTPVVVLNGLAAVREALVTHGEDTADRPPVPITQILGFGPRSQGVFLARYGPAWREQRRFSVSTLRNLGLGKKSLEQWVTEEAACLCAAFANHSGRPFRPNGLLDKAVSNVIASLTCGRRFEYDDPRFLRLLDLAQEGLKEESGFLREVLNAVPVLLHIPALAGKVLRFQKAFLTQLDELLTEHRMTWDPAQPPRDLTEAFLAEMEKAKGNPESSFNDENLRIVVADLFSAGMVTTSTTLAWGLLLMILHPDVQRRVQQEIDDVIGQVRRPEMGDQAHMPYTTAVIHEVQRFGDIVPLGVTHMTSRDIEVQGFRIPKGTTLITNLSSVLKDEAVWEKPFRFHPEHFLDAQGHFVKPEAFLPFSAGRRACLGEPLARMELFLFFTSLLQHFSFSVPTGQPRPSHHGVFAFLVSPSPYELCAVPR

[14] = tested on: Mycobacteroides abscessus; assay: as §3, with “MmpL3 A309P mutant” for “MmpL3”, “variant harboring pMV261 MAB_4508_A309P mutant” for “variant”, “monomycolate transport at” for “dimycolate synthesis up to”; summary of the method: as §2
[15] = tested on: Mycobacteroides abscessus; assay: Antibacterial activity against Mycobacterium abscessus CIP104536 after 3 to 5 days by two fold serial dilution method; format: functional
Summary of the method: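 Broth microdilution per CLSI in cation-adjusted Mueller–Hinton broth; exponential-phase inoculum 5 × 10^6 CFU/mL; two-fold serial dilutions from highest concentration, solvent wells as control; 30 °C for 3−5 days; MIC read visually and confirmed by absorbance at 560 nm; triplicate on three independent occasions.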

[16] = Antibacterial activity against Mycobacterium abscessus subsp. bolletii isolate CIP108541 smooth variant after 3 to 5 days by two fold serial dilution method; format: functional; conditions: Mycobacteroides abscessus; summary of the method: as §1
[17] = biological target: CYP2C19 (Homo sapiens, UniProt P33261); assay: Inhibition of CYP2C19 in human liver microsomes preincubated for 5 mins followed by NADPH addition at 10 uM measured after 40 mins by LC-MS/MS analysis relative to control; format: ADME
CYP2C19, sequence (P33261 whole entry): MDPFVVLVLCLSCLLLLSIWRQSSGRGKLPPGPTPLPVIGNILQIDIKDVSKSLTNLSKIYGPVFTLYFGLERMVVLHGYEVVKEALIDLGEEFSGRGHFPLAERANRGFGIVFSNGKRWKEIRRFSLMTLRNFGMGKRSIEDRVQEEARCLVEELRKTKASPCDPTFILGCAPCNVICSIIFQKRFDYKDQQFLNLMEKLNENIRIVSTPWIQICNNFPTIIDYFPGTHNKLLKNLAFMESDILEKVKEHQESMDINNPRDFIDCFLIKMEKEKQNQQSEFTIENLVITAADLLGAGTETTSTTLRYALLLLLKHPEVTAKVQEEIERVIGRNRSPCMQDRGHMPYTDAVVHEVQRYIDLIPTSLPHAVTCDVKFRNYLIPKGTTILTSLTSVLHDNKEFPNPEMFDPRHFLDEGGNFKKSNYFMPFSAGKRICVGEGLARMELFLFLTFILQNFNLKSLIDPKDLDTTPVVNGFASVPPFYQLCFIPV

[18] = biological target: CYP2C9 (Homo sapiens, UniProt P11712); assay: Inhibition of CYP2C9 in human liver microsomes preincubated for 5 mins followed by NADPH addition at 10 uM measured after 10 mins by LC-MS/MS analysis relative to control; format: ADME
CYP2C9, sequence (P11712 whole entry): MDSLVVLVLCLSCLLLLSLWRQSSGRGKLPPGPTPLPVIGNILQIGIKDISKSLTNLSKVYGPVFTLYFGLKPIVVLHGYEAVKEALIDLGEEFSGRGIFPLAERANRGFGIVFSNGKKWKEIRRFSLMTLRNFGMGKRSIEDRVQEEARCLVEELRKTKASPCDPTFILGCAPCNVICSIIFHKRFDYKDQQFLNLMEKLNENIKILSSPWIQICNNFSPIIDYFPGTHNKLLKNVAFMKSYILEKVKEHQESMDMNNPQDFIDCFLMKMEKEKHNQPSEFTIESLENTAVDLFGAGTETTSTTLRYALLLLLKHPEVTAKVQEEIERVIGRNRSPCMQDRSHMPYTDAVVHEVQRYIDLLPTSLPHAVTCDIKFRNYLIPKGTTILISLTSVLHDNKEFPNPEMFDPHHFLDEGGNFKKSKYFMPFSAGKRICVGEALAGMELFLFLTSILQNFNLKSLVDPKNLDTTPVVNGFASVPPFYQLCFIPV

[19] = tested on: Mycobacteroides abscessus; assay: Antibacterial activity against CF patient derived Mycobacterium abscessus subsp. massiliense isolate 212 smooth variant after 3 to 5 days by two fold serial dilution method; format: functional; summary of the method: as §1
[20] = biological target: T1, Cytochrome P450 1A2 (Homo sapiens, UniProt P05177); assay: Inhibition of CYP1A2 in human liver microsomes preincubated for 5 mins followed by NADPH addition measured after 10 mins by LC-MS/MS analysis; format: ADME
T1 sequence (P05177 whole entry): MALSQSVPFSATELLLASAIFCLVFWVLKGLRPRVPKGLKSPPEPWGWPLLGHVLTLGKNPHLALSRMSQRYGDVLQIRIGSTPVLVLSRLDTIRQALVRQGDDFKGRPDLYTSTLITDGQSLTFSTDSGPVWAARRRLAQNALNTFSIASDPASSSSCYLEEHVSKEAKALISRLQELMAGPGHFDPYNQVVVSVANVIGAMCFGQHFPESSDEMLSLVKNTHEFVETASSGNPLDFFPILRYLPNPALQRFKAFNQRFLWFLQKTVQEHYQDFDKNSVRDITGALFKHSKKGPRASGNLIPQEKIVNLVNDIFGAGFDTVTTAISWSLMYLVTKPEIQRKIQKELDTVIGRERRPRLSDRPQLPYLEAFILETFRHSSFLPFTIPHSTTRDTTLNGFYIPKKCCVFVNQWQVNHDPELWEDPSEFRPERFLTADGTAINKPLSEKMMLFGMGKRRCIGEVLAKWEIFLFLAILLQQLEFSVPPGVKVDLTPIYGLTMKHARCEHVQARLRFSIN

[21] = tested on: Mycobacteroides abscessus; assay: Antibacterial activity against non CF patient derived Mycobacterium abscessus subsp. abscessus isolate 2587 smooth variant after 3 to 5 days by two fold serial dilution method; format: functional; summary of the method: as §1

Compound: O=C(NC1CCCCCC1)c1cc2c(Cl)cc(Cl)cc2[nH]1
- Papp at 4 h, 25 µM [1]: 0.3 ×10⁻⁶ cm/s
- MIC [2]: 0.125 µg/mL (≈ 0.384 µM)
- MIC [3]: 0.125 µg/mL (≈ 0.384 µM)
- inhibition [4]: Dose-dependent effect
- MIC [5]: 0.25 µg/mL (≈ 0.769 µM)
- IC50 [6]: ≤ 20 µM
- CLH [7]: 4.8 mL/min/g
- inhibition [8]: Active
- fold change (FC) [9]: < 2
- MIC [10]: 0.125 µg/mL (≈ 0.384 µM)
- Activity [11]: Active
- MIC [12]: 0.125 µg/mL (≈ 0.384 µM)
- IC50 [13]: ≤ 20 µM
- inhibition [14]: Active
- MIC [15]: 0.125 µg/mL (≈ 0.384 µM)
- MIC [16]: 0.125 µg/mL (≈ 0.384 µM)
- inhibition at 40 min, 10 µM [17]: 4%
- inhibition at 10 min, 10 µM [18]: 6%
- MIC [19]: 0.125 µg/mL (≈ 0.384 µM)
- IC50 [20]: ≤ 20 µM
- MIC [21]: 0.125 µg/mL (≈ 0.384 µM)

Reference: ChEMBL document CHEMBL4014347, “Targeting Mycolic Acid Transport by Indole-2-carboxamides for the Treatment of Mycobacterium abscessus Infections” (J Med Chem, 2017)
